This note sets out measurements from ChEMBL document CHEMBL1153092, “Discovery of novel thieno[2,3-d]pyrimidin-4-yl hydrazone-based inhibitors of cyclin D1-CDK4: synthesis, biological evaluation and structure-activity relationships. Part 2” (Bioorg Med Chem, 2009).

The subject of one data set is PC-6. The data set can be described thus: Cytotoxicity against human PC6 cells after 3 days by MTT assay. In kind it is functional, cell-based. To be noted: PC-6, 72 h. Summed up:
(§1)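 Cells (PC-6 shown) were kept in RPMI 1640 with 10% FBS and plated on day 0. Compound, serially diluted in DMSO, was added on day 1 at ten concentrations. Viable cells were counted by MTT after 3 days of culture. The 50% growth-inhibition concentration was solved from 100×[(T−T₀)/(C−T₀)]=50, where T₀ is the optical density at time zero.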

Data set [1] has as its target Cyclin-dependent kinase 4/cyclin D1 (Homo sapiens, UniProt P11802). As to the kind of experiment: Inhibition of CDK4/Cyclin D1 expressed in Sf9 cells assessed as inhibition of Rb phosphorylation. The method, boiled down:
(§2)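 CDK4/cyclin D1 or CDK2/cyclin E was purified from baculovirus-infected Sf-9 cells. The substrate was bacterial GST-Rb on glutathione-sepharose beads, with [³³P]ATP. Reactions ran 30 min at 30 °C in filter plates, were washed four times and counted. IC₅₀ (µg/mL) came from dose–response curves, as the mean of at least two determinations.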

For data set [2], the system named is HCT-116. As to the kind of experiment: Cytotoxicity against human HCT116 cells after 3 days by MTT assay. To be noted: HCT-116, 72 h. The class given is functional, cell-based. Summed up: as §1
The target in data set [3] is Cyclin-dependent kinase 2/cyclin E1 (Homo sapiens, UniProt P24941). As to the kind of experiment: Inhibition of CDK2/Cyclin E expressed in Sf9 cells assessed as inhibition of Rb phosphorylation. The method, boiled down:
as §2

Data set [4] in a line: Selectivity for CDK4/Cyclin D1 over CDK2/Cyclin E. Summed up: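 Selectivity was calculated as CDK2 IC₅₀ divided by CDK4 IC₅₀, using the Rb-phosphorylation kinase assay values.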
For data set [5], the system named is HCT-116. The data set can be described thus: Cell cycle arrest in human HCT116 cells assessed as accumulation at G1 phase at 60 ng/mL after 16 hrs using propidium iodide staining by flow cytometry. In kind it is functional. The method, boiled down:
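HCT116 cells were treated for 16 h with compound at concentrations in ng/mL, with DMSO as control. Cells were then collected and their DNA content was analysed by flow cytometry. The percentages of cells in G0/G1, S and G2/M were quantified.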

Data set [6] is described as follows: Aqueous solubility of compound. In kind it is physicochemical. To be noted: water (aqueous).
Data set [7] has as its system Mus musculus. As to the kind of experiment: Toxicity in human HCT116 cells xenografted BALB/c mouse assessed as maximum body weight loss rate at 300 mg/kg, iv qd for 4 days measured 7 days post dose. The class given is organism-based, HCT-116. The arrangement: dose 300 mg/kg, route intravenous. To be noted: in vivo, 168 h. Summed up:
(§3)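 HCT116 tumour cells implanted s.c. in right hind limb of male BALB/c-nu/nu mice aged 5 or 6 weeks. Dosing began once tumours averaged 80–100 mm³, with compound in 20% Captisol solution given iv or po once daily for 4 days (qdx4). Tumour volume was measured periodically by caliper and body weight was followed. Maximum inhibition of tumour volume and maximum body weight loss are reported with their day after first dose. Deaths were scored as from toxicity or from tumour, out of 5 mice.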

Data set [8] concerns Mus musculus. As to the kind of experiment: Toxicity in human HCT116 cells xenografted BALB/c mouse assessed as maximum body weight loss rate at 350 mg/kg, po qd for 4 days measured 5 days post dose. In kind it is organism-based, HCT-116. The arrangement: dose 350 mg/kg, route oral. To be noted: in vivo, 120 h. Summed up:
as §3

For data set [9], the system named is HCT-116. The data set can be described thus: Antitumor activity against human HCT116 cells xenografted in BALB/c mouse assessed as maximum tumor volume inhibition rate at 300 mg/kg, iv qd for 4 days measured 9 days post dose. In kind it is functional. The method, boiled down:
as §3

In data set [10] the test system is Mus musculus. The data set can be described thus: Toxicity in human HCT116 cells xenografted BALB/c mouse assessed as mouse mortality at 350 mg/kg, po qd for 4 days. As to conditions: in vivo, 96 h. The arrangement: dose 350 mg/kg, route oral. The class given is organism-based, HCT-116. Summed up: (§4)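 HCT116 cells implanted subcutaneously in right hind limb of male BALB/c-nu/nu mice aged 5 or 6 weeks; dosing began once tumours averaged 80–100 mm³. Compound in 20% Captisol solution given iv or po once daily for 4 days (qdx4). Tumour volume measured periodically by caliper. Deaths scored as toxicity deaths/tumour deaths/mice used, n=5 per group.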

Data set [11] has as its system Mus musculus. The data set can be described thus: Toxicity in human HCT116 cells xenografted BALB/c mouse assessed as mouse mortality at 300 mg/kg, iv qd for 4 days. In kind it is organism-based, HCT-116. The arrangement: dose 300 mg/kg, route intravenous. To be noted: in vivo, 96 h. Summed up: as §4
The test system of data set [12] is HCT-116. As to the kind of experiment: Antitumor activity against human HCT116 cells xenografted in BALB/c mouse assessed as tumor induced mouse death at 300 mg/kg, iv qd for 4 days. The arrangement: dose 300 mg/kg. In kind it is functional, organism-based. Summed up: as §3
Data set [13] relates to HCT-116. The data set can be described thus: Antitumor activity against human HCT116 cells xenografted in BALB/c mouse assessed as maximum tumor volume inhibition rate at 350 mg/kg, po qd for 4 days measured 6 days post dose. In kind it is functional. The method, boiled down: as §3
Data set [14] relates to HCT-116. The data set can be described thus: Antitumor activity against human HCT116 cells xenografted in BALB/c mouse assessed as tumor induced mouse death at 350 mg/kg, po qd for 4 days. In kind it is functional, organism-based. Also on record: dose 350 mg/kg. The method, boiled down:
as §3

Structures are written as SMILES. In brackets after ≈: the same amount, converted by molar mass. Activity calls are given as the source filed them. No cut-off for these calls is given here.

Cyclin-dependent kinase 4/cyclin D1, sequence (P11802 whole entry): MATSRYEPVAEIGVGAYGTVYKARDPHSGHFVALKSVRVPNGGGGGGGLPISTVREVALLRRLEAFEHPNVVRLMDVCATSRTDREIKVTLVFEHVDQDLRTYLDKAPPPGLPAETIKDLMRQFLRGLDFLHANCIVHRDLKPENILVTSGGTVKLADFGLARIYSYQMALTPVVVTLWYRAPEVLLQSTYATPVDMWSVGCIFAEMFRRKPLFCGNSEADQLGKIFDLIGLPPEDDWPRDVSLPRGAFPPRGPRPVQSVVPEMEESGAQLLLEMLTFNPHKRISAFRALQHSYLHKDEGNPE
Cyclin-dependent kinase 4/cyclin D1, sequence (P24385 whole entry, further chain): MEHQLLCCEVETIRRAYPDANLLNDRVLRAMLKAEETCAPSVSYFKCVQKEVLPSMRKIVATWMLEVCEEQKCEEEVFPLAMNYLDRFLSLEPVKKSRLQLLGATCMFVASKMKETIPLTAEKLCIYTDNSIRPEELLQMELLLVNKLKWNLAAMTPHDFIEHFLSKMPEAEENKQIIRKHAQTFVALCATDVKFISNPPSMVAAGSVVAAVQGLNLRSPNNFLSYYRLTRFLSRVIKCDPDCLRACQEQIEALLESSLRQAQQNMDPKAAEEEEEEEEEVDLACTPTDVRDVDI

Take `CC(C)(C)c1cc2c(N/N=C/c3ccc(O)cc3)ncnc2s1`: the IC50 with PC-6 was over 10 µg/mL; in data set [1], over 61.3 µM; in the data set with HCT-116 [2], 0.844 µg/mL (≈ 2.59 µM); in data set [3] it was 33.7 µM.

Regarding `CC(C)(C)c1cc2c(N/N=C/c3ccccc3)ncnc2s1`, the IC50 in the data set with PC-6 is 6.54 µg/mL (≈ 21.1 µM); in [1] it was 1.97 µM; in data set [3], over 64.4 µM. Moreover, the Selectivity ratio in [4] was over 33.

Consider `CC(C)N1Cc2ccc(/C=N/Nc3ncnc4sc(C(C)(C)C)cc34)cc2C1`, for which the IC50 with PC-6 was 0.134 µg/mL (≈ 0.34 µM); in [1], 0.203 µM; with HCT-116 [2], 0.206 µg/mL (≈ 0.523 µM); in data set [3], 7.62 µM. Moreover, in data set [4], the Selectivity ratio stood at 37.5.

Turning to `CNCc1ccc(/C=N/Nc2ncnc3sc(C(C)(C)C)cc23)cc1`, the IC50 in the data set with PC-6 is 0.044 µg/mL (≈ 0.124 µM); in data set [1] it was 0.107 µM; in the data set on HCT-116 [2], 0.056 µg/mL (≈ 0.158 µM); in data set [3], 1.92 µM. Moreover, the Activity in the data set with HCT-116 [5] was 57%; in the data set with Mus musculus [7], 9.7%; with Mus musculus [8], 16%; with Mus musculus [10] it was “Non-toxic”; in the data set on Mus musculus [11] it was “Non-toxic”. The same molecule had a solubility in data set [6] of 783 µg/mL (≈ 2220 µM). Moreover, the inhibition in vivo at 300 mg/kg with HCT-116 [9] worked out at 54%. The outcome with HCT-116 [12] and with HCT-116 [14] was Active. Further, the Selectivity ratio in [4] came to 17.9. In addition, the inhibition in vivo at 350 mg/kg in the data set with HCT-116 [13] was 57%.

As to `CN(C)S(=O)(=O)c1ccc(/C=N/Nc2ncnc3sc(C(C)(C)C)cc23)cc1`, the IC50 was 2.12 µg/mL (≈ 5.08 µM) in the data set on PC-6, over 47.9 µM in data set [1], 1.42 µg/mL (≈ 3.4 µM) with HCT-116 [2] and 2.92 µM in data set [3].

With `CC(C)(C)c1cc2c(N/N=C/c3ccc(CO)cc3)ncnc2s1`, the IC50 in the data set with PC-6 is 0.556 µg/mL (≈ 1.63 µM); in data set [1], 1.17 µM; with HCT-116 [2] it was 0.665 µg/mL (≈ 1.95 µM); in data set [3], 0.764 µM. The Selectivity ratio in data set [4] is 0.7.

`CN(C)Cc1ccc(/C=N/Nc2ncnc3sc(C(C)(C)C)cc23)cc1`: the IC50 was 0.107 µg/mL (≈ 0.291 µM) in the data set with PC-6, 0.21 µM in data set [1], 0.128 µg/mL (≈ 0.348 µM) with HCT-116 [2] and 1.63 µM in [3]. Moreover, in data set [4], the Selectivity ratio came out at 7.8.

Regarding `CN(C)Cc1cccc(/C=N/Nc2ncnc3sc(C(C)(C)C)cc23)c1`, the IC50 in the data set on PC-6 is 0.598 µg/mL (≈ 1.63 µM); in data set [1], 0.0707 µM; in the data set with HCT-116 [2], 0.405 µg/mL (≈ 1.1 µM); in data set [3], 2.99 µM. For the same molecule, the Selectivity ratio in data set [4] stood at 42.3.
